The values below come from article PMC6231235 (Science translational medicine, 2017).

Each structure is given as a SMILES string.

The subject of the assay is human FXa. Nature of the assay: In vitro neutralization of anti-FXa activity by protamine. The format is biochemical. The conditions noted are these: sample at 25 x IC50, protamine 0 to 90 μg/ml. The essentials: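 Human plasma is combined with a fixed test-compound stock set per construct and protamine chloride in PBS (0 to 90 μg/ml solutions), then held 5 min at room temperature. The mixture then goes into the chromogenic anti-FXa assay: human FXa for 4 min at room temperature, S-2765 substrate, and A405 read continuously for 5 min.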

Turning to `CO[C@H]1O[C@H](COS(=O)(=O)O)[C@@H](O[C@@H]2O[C@@H](C(=O)O)[C@@H](O[C@H]3O[C@H](COS(=O)(=O)O)[C@@H](O[C@@H]4O[C@H](C(=O)O)[C@@H](O[C@H]5O[C@H](COS(=O)(=O)O)[C@@H](O)[C@H](O)[C@H]5NS(=O)(=O)O)[C@H](O)[C@H]4O)[C@H](OS(=O)(=O)O)[C@H]3NS(=O)(=O)O)[C@H](O)[C@H]2OS(=O)(=O)O)[C@H](O)[C@H]1NS(=O)(=O)O` [Fondaparinux], the “neutralization of anti-FXa activity by protamine in vitro” value was “completely insensitive”.
